Values after ≈ are worked out from the molar mass of the structure shown.
Assays:
Format in all cases: functional
Campylobacter jejuni [1] = assay: Antibacterial activity against bla gene-positive and nitrocefin reaction-positive beta-lactamase harboring Campylobacter jejuni isolate P1618 by NCCLS agar doubling dilution method
How it was run: (§1)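 MICs of β-lactams by agar doubling dilution following the NCCLS (CLSI) Campylobacter Working Group procedure, with C. jejuni NCTC 11168 and C. coli NCTC 11366 as controls. Isolates were from UK poultry flocks. β-Lactamase status was set by Cj0299 PCR (281-bp amplimer) and by a nitrocefin colour change of sonicated lysate within 5 min, or within 30 min on repeat.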

Campylobacter jejuni [2] = assay: Antibacterial activity against bla gene-positive and nitrocefin reaction-positive beta-lactamase harboring Campylobacter jejuni isolate P305 by NCCLS agar doubling dilution method
How it was run: (§2)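 MICs by agar doubling dilution per the NCCLS (now CLSI) Campylobacter Working Group method. Isolates came from UK chicken flocks (feces, ceca or farm environment), 2000–2006. C. jejuni NCTC 11168 and C. coli NCTC 11366 served as control strains. The ampicillin resistance cutoff was 8 μg/ml; BSAC/CLSI Enterobacteriaceae guidelines were used for other agents.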

Campylobacter jejuni [3] = assay: Antibacterial activity against Campylobacter jejuni isolate P270 harboring blaOXA-61::cat gene by NCCLS agar doubling dilution method
Campylobacter jejuni [4] = assay: Antibacterial activity against bla gene-positive and nitrocefin reaction-negative beta-lactamase harboring Campylobacter jejuni NCTC 11168 by NCCLS agar doubling dilution method; how it was run: as §1
Campylobacter jejuni [5] = assay: Antibacterial activity against bla gene-negative and nitrocefin reaction-negative beta-lactamase harboring Campylobacter jejuni isolate P850 by NCCLS agar doubling dilution method; how it was run: as §1
Campylobacter jejuni [6] = assay: Antibacterial activity against bla gene-positive and nitrocefin reaction-positive beta-lactamase harboring Campylobacter jejuni isolate P338 by NCCLS agar doubling dilution method; how it was run: as §2
Campylobacter jejuni [7] = assay: Antibacterial activity against bla gene-negative and nitrocefin reaction-positive beta-lactamase harboring Campylobacter jejuni isolate P843 by NCCLS agar doubling dilution method; how it was run: as §1
Campylobacter jejuni [8] = assay: Antibacterial activity against bla gene-positive and nitrocefin reaction-positive beta-lactamase harboring Campylobacter jejuni isolate P790 by NCCLS agar doubling dilution method; how it was run: as §2
Campylobacter jejuni [9] = assay: Antibacterial activity against bla gene-positive and nitrocefin reaction-positive beta-lactamase harboring Campylobacter jejuni isolate P1650 by NCCLS agar doubling dilution method; how it was run: as §1
Campylobacter coli [10] = assay: Antibacterial activity against bla gene-positive and nitrocefin reaction-positive beta-lactamase harboring Campylobacter coli isolate P1826 by NCCLS agar doubling dilution method; how it was run: as §1
Campylobacter jejuni [11] = assay: Antibacterial activity against Campylobacter jejuni isolate P338 harboring blaOXA-61::cat gene by NCCLS agar doubling dilution method
How it was run: (§3)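 Agar doubling dilution MICs (NCCLS/CLSI Campylobacter Working Group method) against Cj0299-inactivated mutants. Mutants were made by transforming the C. jejuni isolate with pCI and selecting on Mueller-Hinton agar with 10 μg/ml chloramphenicol for 3–5 days. Chromosomal insertion was confirmed by PCR with Cj0299 and cat primers.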

Campylobacter jejuni [12] = assay: Antibacterial activity against bla gene-positive and nitrocefin reaction-positive beta-lactamase harboring Campylobacter jejuni isolate P285 by NCCLS agar doubling dilution method; how it was run: as §2
Campylobacter jejuni [13] = assay: Antibacterial activity against Campylobacter jejuni by NCCLS agar doubling dilution method
How it was run: (§4)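 MICs by agar doubling dilution following the NCCLS (CLSI) Campylobacter Working Group procedure, applied to ampicillin- and amoxicillin-resistant isolates from UK chicken flocks (2000–2006). C. jejuni NCTC 11168 and C. coli NCTC 11366 served as control strains. Resistance was called at an ampicillin cutoff of 8 μg/ml. Other agents were judged against Enterobacteriaceae guidelines (BSAC, CLSI).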

Campylobacter coli [14] = assay: Antibacterial activity against Campylobacter coli by NCCLS agar doubling dilution method; how it was run: as §4
Campylobacter jejuni [15] = assay: Antibacterial activity against bla gene-negative and nitrocefin reaction-positive beta-lactamase harboring Campylobacter jejuni isolate P854 by NCCLS agar doubling dilution method; how it was run: as §1
Campylobacter jejuni [16] = assay: Antibacterial activity against bla gene-positive and nitrocefin reaction-negative beta-lactamase harboring Campylobacter jejuni isolate P1699 by NCCLS agar doubling dilution method; how it was run: as §1
Campylobacter coli [17] = assay: Antibacterial activity against bla gene-positive and nitrocefin reaction-positive beta-lactamase harboring Campylobacter coli isolate P321 by NCCLS agar doubling dilution method; how it was run: as §1
Campylobacter jejuni [18] = assay: Antibacterial activity against bla gene-positive and nitrocefin reaction-positive beta-lactamase harboring Campylobacter jejuni isolate P1093 by NCCLS agar doubling dilution method; how it was run: as §1
Campylobacter jejuni [19] = assay: Antibacterial activity against bla gene-positive and nitrocefin reaction-positive beta-lactamase harboring Campylobacter jejuni isolate P1730 by NCCLS agar doubling dilution method; how it was run: as §2
Campylobacter jejuni [20] = assay: Antibacterial activity against bla gene-positive and nitrocefin reaction-negative beta-lactamase harboring Campylobacter jejuni isolate P1698 by NCCLS agar doubling dilution method; how it was run: as §1
Campylobacter jejuni [21] = assay: Antibacterial activity against Campylobacter jejuni isolate P1093 harboring blaOXA-61::cat gene by NCCLS agar doubling dilution method; how it was run: as §3
Campylobacter jejuni [22] = assay: Antibacterial activity against bla gene-negative and nitrocefin reaction-negative beta-lactamase harboring Campylobacter jejuni isolate P835 by NCCLS agar doubling dilution method; how it was run: as §1
Campylobacter jejuni [23] = assay: Antibacterial activity against bla gene-positive and nitrocefin reaction-positive beta-lactamase harboring Campylobacter jejuni isolate P316 by NCCLS agar doubling dilution method; how it was run: as §2
Campylobacter coli [24] = assay: Antibacterial activity against bla-positive and beta-lactamase-weakly positive Campylobacter coli isolate P1627 by NCCLS agar doubling dilution method; how it was run: as §2
Campylobacter jejuni [25] = assay: Antibacterial activity against bla gene-negative and nitrocefin reaction-negative beta-lactamase harboring Campylobacter jejuni isolate P1962 by NCCLS agar doubling dilution method; how it was run: as §1
Campylobacter jejuni [26] = assay: Antibacterial activity against bla gene-positive and nitrocefin reaction-positive beta-lactamase harboring Campylobacter jejuni isolate P286 by NCCLS agar doubling dilution method; how it was run: as §2

## Cc1onc(-c2ccccc2Cl)c1C(=O)N[C@@H]1C(=O)N2[C@@H]1SC(C)(C)[C@@H]2C(=O)O [CLOXACILLIN]
Campylobacter jejuni [1]
  MIC: 128 µg/mL (≈ 294 µM)
Campylobacter jejuni [2]
  MIC: 256 µg/mL (≈ 587 µM)
Campylobacter jejuni [3]
  MIC: 128 µg/mL (≈ 294 µM)
Campylobacter jejuni [4]
  MIC: 128 µg/mL (≈ 294 µM)
Campylobacter jejuni [5]
  MIC: 256 µg/mL (≈ 587 µM)
Campylobacter jejuni [6]
  MIC: 128 µg/mL (≈ 294 µM)
Campylobacter jejuni [7]
  MIC: > 256 µg/mL
Campylobacter jejuni [8]
  MIC: > 256 µg/mL
Campylobacter jejuni [9]
  MIC: 256 µg/mL (≈ 587 µM)
Campylobacter coli [10]
  MIC: 256 µg/mL (≈ 587 µM)
Campylobacter jejuni [11]
  MIC: 128 µg/mL (≈ 294 µM)
Campylobacter jejuni [12]
  MIC: 256 µg/mL (≈ 587 µM)
Campylobacter jejuni [13]
  MIC50: 256 µg/mL (≈ 587 µM)
  MIC90: > 256 µg/mL
Campylobacter coli [14]
  MIC: 256 µg/mL (≈ 587 µM)
  MIC50: 256 µg/mL (≈ 587 µM)
  MIC90: > 256 µg/mL
Campylobacter jejuni [15]
  MIC: 256 µg/mL (≈ 587 µM)
Campylobacter jejuni [16]
  MIC: 256 µg/mL (≈ 587 µM)
Campylobacter coli [17]
  MIC: 256 µg/mL (≈ 587 µM)
Campylobacter jejuni [18]
  MIC: 512 µg/mL (≈ 1170 µM)
Campylobacter jejuni [19]
  MIC: 256 µg/mL (≈ 587 µM)
Campylobacter jejuni [20]
  MIC: 128 µg/mL (≈ 294 µM)
Campylobacter jejuni [21]
  MIC: 256 µg/mL (≈ 587 µM)
Campylobacter jejuni [22]
  MIC: 256 µg/mL (≈ 587 µM)
Campylobacter jejuni [23]
  MIC: 256 µg/mL (≈ 587 µM)
Campylobacter coli [24]
  MIC: 256 µg/mL (≈ 587 µM)
Campylobacter jejuni [25]
  MIC: 256 µg/mL (≈ 587 µM)
Campylobacter jejuni [26]
  MIC: 256 µg/mL (≈ 587 µM)

From ChEMBL document CHEMBL1649560, “Beta-lactamase-mediated beta-lactam resistance in Campylobacter species: prevalence of Cj0299 (bla OXA-61) and evidence for a novel beta-Lactamase in C. jejuni” (2009)
